# Measured values as given in ChEMBL document CHEMBL1157190, “Design, synthesis, and anticonvulsant activity of N-phenylamino derivatives of 3,3-dialkyl-pyrrolidine-2,5-diones and hexahydro-isoindole-1,3-diones” (Bioorg Med Chem, 2008).
# Active and inactive are the calls of the source. The rule behind the calls is not given here.
# Experiments:
# Mus musculus [1] = experiment: Anticonvulsant activity in ip dosed CF1 albino mouse assessed as inhibition of subcutaneous pentylenetetrazole-induced electrical stimulus at 300 mg/kg after 4 hrs; assay type: functional, organism-based; parameters: dose 300 mg/kg
# Method in brief: (§1)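 Male CF-1 mice injected intraperitoneally at 30, 100 and 300 mg/kg, suspended in 0.5% methylcellulose/water. MES or subcutaneous pentylenetetrazole challenge at 0.5 and 4 h; selected compounds also at 1 or 2 h.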
# [2] = Lipophilicity, log kw of compound by RP-HPLC; assay type: physicochemical
# Method in brief: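 RP-HPLC on a C18 end-capped column at room temperature, with UV detection at 214 nm and uracil as the unretained marker. Capacity factor k = (tr − t0)/t0, from the mean of three measurement sets. log k extrapolated to 100% water (log k = log kw − Sφ) to give log kw.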
# Mus musculus [3] = experiment: Anticonvulsant activity in ip dosed CF1 albino mouse assessed as inhibition of maximal electroshock-induced electrical stimulus at 300 mg/kg after 4 hrs; assay type: functional, organism-based; parameters: dose 300 mg/kg; method in brief: as §1
# Mus musculus [4] = experiment: Neurotoxicity in ip dosed CF1 albino mouse after 0.5 hr by rotarod test; assay type: toxicity, organism-based; conditions: in vivo
# Method in brief: (§2)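 CF-1 mice given 30, 100 or 300 mg/kg ip in 0.5% methylcellulose/water, examined at 0.5 and 4 h. Rotorod test: neurotoxicity is the inability to keep equilibrium on the rod for a given time. Value is the minimum dose giving motor impairment; a dash means none at 300 mg/kg.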
# Mus musculus [5] = experiment: Anticonvulsant activity in ip dosed CF1 albino mouse assessed as inhibition of subcutaneous pentylenetetrazole-induced electrical stimulus at 300 mg/kg after 0.5 hr; assay type: functional, organism-based; parameters: dose 300 mg/kg; method in brief: as §1
# Mus musculus [6] = experiment: Anticonvulsant activity in ip dosed CF1 albino mouse assessed as inhibition of maximal electroshock-induced electrical stimulus after 0.5 hr; assay type: functional; method in brief: as §1
# Mus musculus [7] = experiment: Neurotoxicity in ip dosed CF1 albino mouse at 300 mg/kg after 4 hrs by rotarod test; assay type: toxicity, organism-based; parameters: dose 300 mg/kg, route intraperitoneal; conditions: in vivo; method in brief: as §2
# Mus musculus [8] = experiment: Neurotoxicity in ip dosed CF1 albino mouse after 4 hrs by rotarod test; assay type: toxicity, organism-based; conditions: in vivo; method in brief: as §2
# Mus musculus [9] = experiment: Anticonvulsant activity in ip dosed CF1 albino mouse assessed as inhibition of subcutaneous pentylenetetrazole-induced electrical stimulus after 0.5 hr; assay type: functional; method in brief: as §1
# Mus musculus [10] = experiment: Anticonvulsant activity in ip dosed CF1 albino mouse assessed as inhibition of maximal electroshock-induced electrical stimulus after 4 hrs; assay type: functional; method in brief: as §1
# Rattus norvegicus [11] = experiment: Anticonvulsant activity in Sprague-Dawley rat assessed as protection against seizure at 30 mg/kg, po after 4 hrs by maximal electroshock test; assay type: functional
# Method in brief: (§3)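 Male Sprague–Dawley rats; compound suspended in 0.5% methylcellulose/water and given orally at a fixed 30 mg/kg, four rats per time point. MES test run at 0.25, 0.5, 1, 2 and 4 h after dosing, with motor impairment checked in parallel. Read-out: number of rats of four protected.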
# Rattus norvegicus [12] = experiment: Anticonvulsant activity in Sprague-Dawley rat assessed as protection against seizure at 50 mg/kg, po after 0.5 hr by subcutaneous pentylenetetrazole test; assay type: functional
# Method in brief: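 Male Sprague–Dawley rats dosed orally at 50 mg/kg as a 0.5% methylcellulose/water suspension, four animals per time point. Convulsant given subcutaneously at 0.25, 0.5, 1, 2 and 4 h after dosing; rotorod motor impairment assessed in parallel. Read-out: number of rats of four protected.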
# Rattus norvegicus [13] = experiment: Anticonvulsant activity in Sprague-Dawley rat assessed as protection against seizure at 30 mg/kg, po after 0.5 hr by maximal electroshock test; assay type: functional; method in brief: as §3
# Rattus norvegicus [14] = experiment: Anticonvulsant activity in Sprague-Dawley rat assessed as protection against seizure at 30 mg/kg, po after 2 hrs by maximal electroshock test; assay type: functional; method in brief: as §3
# Rattus norvegicus [15] = experiment: Anticonvulsant activity in Sprague-Dawley rat assessed as protection against seizure at 30 mg/kg, po after 1 hr by maximal electroshock test; assay type: functional; method in brief: as §3
# Mus musculus [16] = experiment: Anticonvulsant activity in ip dosed CF1 albino mouse assessed as inhibition of maximal electroshock-induced electrical stimulus at 300 mg/kg after 0.5 hr; assay type: functional, organism-based; parameters: dose 300 mg/kg; method in brief: as §1
# Mus musculus [17] = experiment: Neurotoxicity in ip dosed CF1 albino mouse at 300 mg/kg after 0.5 hr by rotarod test; assay type: toxicity, organism-based; parameters: dose 300 mg/kg, route intraperitoneal; conditions: in vivo; method in brief: as §2
# Rattus norvegicus [18] = experiment: Anticonvulsant activity in Sprague-Dawley rat assessed as protection against seizure at 30 mg/kg, po after 0.25 hr by maximal electroshock test; assay type: functional; method in brief: as §3
# Mus musculus [19] = experiment: Anticonvulsant activity in ip dosed CF1 albino mouse assessed as inhibition of subcutaneous pentylenetetrazole-induced electrical stimulus after 4 hrs; assay type: functional; method in brief: as §1
SMILES,log K [2],Activity (Mus musculus [1]),Activity (Mus musculus [3]),Activity (Mus musculus [4]) [mg/kg],Activity (Mus musculus [5]),Activity (Mus musculus [6]) [mg/kg],Activity (Mus musculus [7]),Activity (Mus musculus [8]) [mg/kg],Activity (Mus musculus [9]) [mg/kg],Activity (Mus musculus [10]) [mg/kg],Activity (Rattus norvegicus [11]),Activity (Rattus norvegicus [12]),Activity (Rattus norvegicus [13]),Activity (Rattus norvegicus [14]),Activity (Rattus norvegicus [15]),Activity (Mus musculus [16]),Activity (Mus musculus [17]),Activity (Rattus norvegicus [18]),Activity (Mus musculus [19]) [mg/kg]
CCCC1(C)CC(=O)N(Nc2ccc(Cl)cc2)C1=O (stereo not given),2.445,,,100,,100,,300,100,300,inactive,,,,,,,,
CC1(C)CC(=O)N(Nc2ccc(Cl)cc2Cl)C1=O,2.179,,,100,,,,,100,100,inactive,inactive,inactive,,,,,,
CCCCC1(C)CC(=O)N(Nc2ccc(Cl)cc2)C1=O (stereo not given),2.638,inactive,inactive,300,inactive,,Not Active,,,,,,,,,inactive,,,
CCCCC1(C)CC(=O)N(Nc2ccccc2Cl)C1=O (stereo not given),2.566,inactive,inactive,300,,300,Not Active,,300,,,,,,,,,,
CCC1(C)CC(=O)N(Nc2ccc(Cl)cc2)C1=O (stereo not given),2.201,inactive,inactive,100,,100,,300,300,,25%,,,,25%,,,inactive,
CCC1(CC)CC(=O)N(Nc2ccc(Br)cc2)C1=O,2.221,inactive,inactive,,inactive,,Not Active,,,,,,,,,inactive,Not Active,,
CCC1(C)CC(=O)N(Nc2ccccc2C)C1=O (stereo not given),1.864,inactive,inactive,100,inactive,300,,100,,,,,,,,,,,
O=C1C2CCCCC2C(=O)N1Nc1cccc(Cl)c1 (stereo not given),2.173,inactive,inactive,300,,,Not Active,,300,,,,,,,inactive,,,
CC1(C)CC(=O)N(Nc2ccccc2Cl)C1=O,1.876,inactive,inactive,30,,100,Not Active,,300,,,,,,,,,,
CCCCC1(C)CC(=O)N(Nc2ccc(Cl)cc2Cl)C1=O (stereo not given),2.896,inactive,inactive,100,,100,Not Active,,100,,,,,,,,,,
CCC1(CC)CC(=O)N(Nc2ccccc2Cl)C1=O,2.244,inactive,inactive,100,,,Not Active,,300,,,,,,,inactive,,,
CNN1C(=O)CC(C)(C)C1=O,,inactive,inactive,,inactive,,Not Active,,,,,,,,,inactive,Not Active,,

# Now from value to molecule, other results behind:
log K [2],SMILES,Activity (Mus musculus [1]),Activity (Mus musculus [3]),Activity (Mus musculus [4]) [mg/kg],Activity (Mus musculus [5]),Activity (Mus musculus [6]) [mg/kg],Activity (Mus musculus [7]),Activity (Mus musculus [8]) [mg/kg],Activity (Mus musculus [9]) [mg/kg],Activity (Mus musculus [10]) [mg/kg],Activity (Rattus norvegicus [11]),Activity (Rattus norvegicus [12]),Activity (Rattus norvegicus [13]),Activity (Rattus norvegicus [14]),Activity (Rattus norvegicus [15]),Activity (Mus musculus [16]),Activity (Mus musculus [17]),Activity (Rattus norvegicus [18]),Activity (Mus musculus [19]) [mg/kg]
1.999,CCC1(CC)CC(=O)N(Nc2ccc(C)cc2)C1=O,inactive,inactive,100,inactive,300,Not Active,,,,,,,,,,,,
2.425,O=C1C2CCCCC2C(=O)N1Nc1ccc(Cl)cc1Cl (stereo not given),inactive,,300,inactive,,,300,,100,,,,,,,,,
2.183,CCC1(C)CC(=O)N(Nc2cccc(Cl)c2)C1=O (stereo not given),,,300,,300,,,,,inactive,inactive,,inactive,inactive,,,,
2.162,O=C1C2CCCCC2C(=O)N1Nc1ccccc1Cl (stereo not given),inactive,inactive,,inactive,,Not Active,,,,,,,,,inactive,Not Active,,
2.403,CCCC1(C)CC(=O)N(Nc2ccc(Br)cc2)C1=O (stereo not given),,,300,,100,,300,300,300,inactive,,,,,,,,
2.401,CCCC1(C)CC(=O)N(Nc2cccc(Cl)c2)C1=O (stereo not given),inactive,inactive,100,,300,Not Active,,300,,,,,,,,,,
1.642,Cc1ccc(NN2C(=O)CC(C)(C)C2=O)cc1,inactive,inactive,100,,300,Not Active,,300,,,,,,,,,,
2.024,CCC1(C)CC(=O)N(Nc2ccc(Br)cc2)C1=O (stereo not given),,inactive,300,,300,Not Active,,300,,25%,,50%,50%,50%,,,75%,100
1.826,CCC1(CC)CC(=O)N(Nc2ccccc2)C1=O,inactive,inactive,300,inactive,,Not Active,,,,,,,,,inactive,,,
2.364,CCCC1(C)CC(=O)N(Nc2ccccc2Cl)C1=O (stereo not given),inactive,inactive,300,,300,Not Active,,300,,,,,,,,,,
2.08,CC1(C)CC(=O)N(Nc2ccc(Cl)cc2)C1=O,,,300,,100,,300,100,300,,,,,,,,,300
1.695,CCC1(C)CC(=O)N(Nc2ccccc2)C1=O (stereo not given),,,100,,300,,,300,,inactive,inactive,,inactive,,,,,
2.029,CCC1(C)CC(=O)N(Nc2ccccc2Cl)C1=O (stereo not given),inactive,inactive,300,inactive,300,Not Active,,,,,,,,,,,,
2.224,O=C1C2CCCCC2C(=O)N1Nc1ccc(Cl)cc1 (stereo not given),inactive,inactive,,,,Not Active,,100,,,,,,,inactive,Not Active,,
1.928,CCC1(C)CC(=O)N(Nc2ccc(C)cc2)C1=O (stereo not given),inactive,inactive,300,,300,Not Active,,300,,,,,,,,,,
